In brackets after ≈: the same amount, converted by molar mass. Activity calls are given as the source filed them. The calls are words filed in the database; no cut-off is given here.
Legend:
Neisseria gonorrhoeae = assay: Antibacterial activity against Neisseria gonorrhoeae ATCC 19424 after 48 hrs by ten-fold serial dilution method; format: functional; settings: ATCC 19424, 48 h
Summary of the method: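 Tested on chocolate agar made from GC agar base with hemoglobin and Supplement C, incubated 48 h at 37 °C. Plates were checked visually, and the MIC (µg/mL) is the lowest concentration with no visible growth.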

Bacteroides fragilis = assay: Antibacterial activity against Bacteroides fragilis ATCC 23745 after 24 hrs by ten-fold serial dilution method; format: functional; settings: ATCC 23745, 24 h
Summary of the method: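 Grown in Fluid Thioglycollate Broth and incubated 24 h at 37 °C. Growth was read by eye, and the MIC (µg/mL) is the lowest concentration that prevented visible growth.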

Clostridium perfringens = assay: Antibacterial activity against Clostridium perfringens ATCC 13124 after 24 hrs by ten-fold serial dilution method; format: functional; settings: ATCC 13124, 24 h
Summary of the method: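 Grown in Fluid Thioglycollate Broth and incubated 24 h at 37 °C. Growth was checked by eye after incubation. MIC was taken as the lowest concentration, in μg/mL, that prevented visible growth.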

Pentatrichomonas hominis = assay: Antibacterial activity against Pentatrichomonas hominis ATCC 30000 after 48 hrs by ten-fold serial dilution method; format: functional; settings: ATCC 30000, 48 h
Summary of the method: (§1)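 Trichomonads were cultured in Diamond medium with 5% serum and incubated 48 h at 37 °C. Cultures were examined microscopically for motile cells, and the MIC (µg/mL) is the lowest concentration giving no motile organisms.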

Trichomonas vaginalis = assay: Antibacterial activity against Trichomonas vaginalis ATCC 30001 after 48 hrs by ten-fold serial dilution method; format: functional; settings: ATCC 30001, 48 h; summary of the method: as §1
Tritrichomonas foetus = assay: Antibacterial activity against Tritrichomonas foetus 1002-96-27 after 48 hrs by ten-fold serial dilution method; format: functional; settings: 1002-96-27, 48 h; summary of the method: as §1
Candida albicans = assay: Antifungal activity against Candida albicans; format: functional, organism-based

Structure (SMILES) | MIC (Neisseria gonorrhoeae) | MIC (Bacteroides fragilis) | MIC (Clostridium perfringens) | MIC (Pentatrichomonas hominis) | MIC (Trichomonas vaginalis) | MIC (Tritrichomonas foetus) | Activity (Candida albicans)
Cn1c([N+](=O)[O-])cnc1SCCCCOc1ccc(C(=O)O)cc1 | 100 µg/mL (≈ 285 µM) | 10 µg/mL (≈ 28.5 µM) | 10 µg/mL (≈ 28.5 µM) | 1 µg/mL (≈ 2.85 µM) | 1 µg/mL (≈ 2.85 µM) | 1 µg/mL (≈ 2.85 µM) | inactive
CCOC(=O)c1ccc(OCCCCCCSc2ncc([N+](=O)[O-])n2C)c([N+](=O)[O-])c1 | > 100 µg/mL | 10 µg/mL (≈ 22.1 µM) | 100 µg/mL (≈ 221 µM) | 10 µg/mL (≈ 22.1 µM) | 10 µg/mL (≈ 22.1 µM) | 100 µg/mL (≈ 221 µM) | inactive
Cn1c([N+](=O)[O-])cnc1SCCCCCC(=O)O | 0.1 µg/mL (≈ 0.366 µM) | 100 µg/mL (≈ 366 µM) | 10 µg/mL (≈ 36.6 µM) | 1 µg/mL (≈ 3.66 µM) | 1 µg/mL (≈ 3.66 µM) | 1 µg/mL (≈ 3.66 µM) | inactive
Cn1c([N+](=O)[O-])cnc1SCCOc1ccc(Br)cc1 | > 100 µg/mL | 100 µg/mL (≈ 279 µM) | > 100 µg/mL | 10 µg/mL (≈ 27.9 µM) | 10 µg/mL (≈ 27.9 µM) | 10 µg/mL (≈ 27.9 µM) | inactive
Cn1c([N+](=O)[O-])cnc1S(=O)(=O)CCC(=O)O | 100 µg/mL (≈ 380 µM) | > 100 µg/mL | > 100 µg/mL | 100 µg/mL (≈ 380 µM) | 100 µg/mL (≈ 380 µM) | 100 µg/mL (≈ 380 µM) | inactive
Cn1c([N+](=O)[O-])cnc1[S+]([O-])CCC(=O)O (centres undefined) | > 100 µg/mL | 10 µg/mL (≈ 40.4 µM) | 100 µg/mL (≈ 404 µM) | 10 µg/mL (≈ 40.4 µM) | 10 µg/mL (≈ 40.4 µM) | 10 µg/mL (≈ 40.4 µM) | inactive
Cn1ccnc1SCCCCC(=O)O | > 100 µg/mL | > 100 µg/mL | > 100 µg/mL | > 100 µg/mL | > 100 µg/mL | > 100 µg/mL | inactive

Reference: ChEMBL document CHEMBL3272259, “Nitroimidazoles with antibacterial activity against Neisseria gonorrhoeae” (1977)
